HKDC1 inh – HKDC1 (human) hexokinase inhibition | Q2TB90 | recombinant HKDC1, G6PDH/diaphorase resazurin coupled fluorescence | inhibition, % at 20 µM | 0.16% of 340,000 active | AID 493160;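 active = inhibition above about 35% when tested at 20 µM, limit read from the data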
Target sequence (Q2TB90 whole entry, looked up): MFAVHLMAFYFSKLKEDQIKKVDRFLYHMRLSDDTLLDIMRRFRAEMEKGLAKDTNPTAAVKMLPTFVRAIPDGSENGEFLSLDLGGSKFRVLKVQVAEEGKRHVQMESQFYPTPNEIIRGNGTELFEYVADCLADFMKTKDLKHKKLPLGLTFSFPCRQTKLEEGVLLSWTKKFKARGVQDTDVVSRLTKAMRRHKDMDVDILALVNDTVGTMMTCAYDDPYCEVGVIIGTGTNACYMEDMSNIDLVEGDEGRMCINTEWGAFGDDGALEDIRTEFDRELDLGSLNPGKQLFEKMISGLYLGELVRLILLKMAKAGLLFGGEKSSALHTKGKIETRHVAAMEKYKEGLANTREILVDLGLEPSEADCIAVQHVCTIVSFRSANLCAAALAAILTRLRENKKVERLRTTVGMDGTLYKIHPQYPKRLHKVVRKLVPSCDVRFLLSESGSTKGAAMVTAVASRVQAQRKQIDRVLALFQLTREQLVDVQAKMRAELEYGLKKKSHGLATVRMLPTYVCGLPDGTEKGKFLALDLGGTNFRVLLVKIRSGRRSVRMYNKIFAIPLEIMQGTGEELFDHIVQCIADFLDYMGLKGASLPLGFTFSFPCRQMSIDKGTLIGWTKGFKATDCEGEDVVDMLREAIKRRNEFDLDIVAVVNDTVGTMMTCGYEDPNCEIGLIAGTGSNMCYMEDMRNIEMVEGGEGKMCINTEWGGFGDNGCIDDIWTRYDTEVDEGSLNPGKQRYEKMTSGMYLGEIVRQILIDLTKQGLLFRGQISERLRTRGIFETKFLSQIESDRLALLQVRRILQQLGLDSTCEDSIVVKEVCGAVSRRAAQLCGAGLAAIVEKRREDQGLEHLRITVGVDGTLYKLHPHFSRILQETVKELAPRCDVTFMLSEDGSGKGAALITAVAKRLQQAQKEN
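System: Recombinant HKDC1 hexokinase | Amount: HKDC1 at 5 µg/mL | Reagent: Glucose with 1 mM ATP | Doses: Single 20 µM dose | Incubation: Reaction time 90 min, room temperature, protected from light | Signal: Coupled resazurin fluorescence, excitation 525 nm, emission 613 nm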
CTSL1 counter – blocks F. hepatica cathepsin L1 in PFM18AAP counter-screen; recombinant F. hepatica cathepsin L1, Z-Leu-Arg-MCA fluorescence; inhibition, % at 5.96 µM; 0.49% of 300,000 active;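 active = inhibition above the mean of all tested compounds plus 3 SD, set per screening campaign, cut at about 17% in these data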
UCH37 inh – human UCH37 deubiquitinating enzyme inhibition; 0.33% of 330,000 active; Q9Y5K5; purified proteasome/UCH37, Ub-AMC cleavage fluorescence; inhibition, % (test concentration not listed); AID 588478;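 active = mean inhibition over replicate wells above about 20%, limit read from the data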
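Material: Human UCH37 enzyme supplied as purified proteasome complex | Schedule: 30 min compound-proteasome preincubation then 25 min substrate reaction, room temperature | Detection: AMC fluorescence from Ub-AMC cleavage, excitation 355 nm, emission 460 nm | Benchmarks: Wells without proteasome as full block, compound-free enzyme plus substrate as uninhibited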
PAD4 FP inh – blocks human protein arginine deiminase 4. Q9UM07. recombinant PAD4, RCA probe fluorescence polarization. inhibition, % at 6.36 µM. 0.41% of 330,000 active;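 active = percent inhibition above a cutoff equal to the mean of all tested compounds plus 3 SD, cut at about 15% in these data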
GSTO1 inh – GSTO1 inhibition, counter-screen for RBBP9 inhibitors; inhibition, % at 5.96 µM; P78417; recombinant GSTO1, activity-based probe fluorescence polarization; AID 1974; 1.1% of 300,000 active;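 active = inhibition above the campaign mean inhibition plus 3 SD, cut at about 35% in these data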
TDP2 inh – blocks human TDP2 phosphodiesterase activity | O95551 | recombinant TDP2, T5PNP hydrolysis, p-nitrophenol absorbance 415 nm | inhibition, % at 12.8 µM | 0.34% of 370,000 active | AID 720702;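 active = inhibition above the mean of all tested compounds plus 3 SD, set per campaign, cut at about 25% in these data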
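Read-out basis: percent inhibition. System: recombinant human TDP2. Buffer or medium: Mg2+-containing Tris-HCl buffer, pH 7.5. Repeats: single replicate. Timing: reaction 2 h, 37 °C. Benchmarks: high control without enzyme, low control DMSO plus TDP2. Probe or stimulus: 5 mM T5PNP. Doses: 12.8 µM only. Measured by: epi absorbance of p-nitrophenol freed from T5PNP by hydrolysis.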
GSTO1 inh conf – confirmation of human GSTO1 inhibitors. shares compounds with GSTO1 inh. recombinant GSTO1, probe fluorescence polarization. inhibition, % at 5.96 µM. 54% of 2,400 active. AID 2176;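 active = inhibition above the primary screen's cutoff, its mean inhibition plus 3 SD, cut at about 35% in these data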;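 also: loss of polarization as inhibitors block binding of rhodamine sulfonate ester activity probe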
GSTO1 recomb ABPP – GSTO1 (human) inhibition by gel ABPP; shares compounds with GSTO1 inh; recombinant GSTO1, gel ABPP SE-Rh probe fluorescence; inhibition, % at 1 µM; 30% of 130 active;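 active = inhibition of the enzyme GSTO1 above about 75%, limit read from the data; inactive = inhibition below that limit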
Hits are given with their value; 0 = inactive; - = no result given. Sampled rows, rich in hits. Any-hit rate of the full collection: about 1.6%.

SMILES | HKDC1 inh | CTSL1 counter | UCH37 inh | PAD4 FP inh | GSTO1 inh | TDP2 inh | GSTO1 inh conf | others
CCc1cc(C(Cc2ccc3ccccc3n2)=NO)c(O)cc1O | - | - | 0 | - | - | - | -
COC(=O)CCC(=O)OC1(C)C(=O)C2=CN(C3CC3)C(c3ccc(OC)cc3)=CC2=C(Br)C1=O (centres undefined) | 0 | 0 | 0 | 0 | 63 | 0 | 0
CCN(Cc1ccc(OC)c(F)c1)C(=O)CCl | 0 | 0 | 0 | 0 | 98 | 0 | 101 | GSTO1 recomb ABPP=0
COC(CN(C(=O)CCl)C(C(=O)NC1CCCCC1)c1ccc(Cl)cc1)OC (centres undefined) | 0 | 82 | 0 | 0 | 73 | 0 | 98 | GSTO1 recomb ABPP=0
COC(=O)c1ccccc1NC(=O)C1CCN(S(=O)(=O)c2cc(C)ccc2OC)CC1 | 0 | 0 | 0 | 0 | 74 | 0 | 0
Oc1ccc(NCc2cccc(OCc3ccccc3)c2)cc1 | 0 | 0 | 0 | 0 | 82 | 0 | 0
ON=Cc1ccc2noc(-c3ccc(Cl)cc3)c2c1 | - | - | 0 | - | - | - | -
O=C(NCc1cccnc1)NC1(C(F)(F)F)Oc2ccccc2O1 | 0 | 0 | 0 | 0 | 41 | 0 | 0
Cc1cc[n+](-c2nc3ccccc3nc2[N-]S(=O)(=O)c2ccccc2)cc1 | 0 | 0 | 0 | 0 | 0 | 0 | -
CN(C)c1ccc(O)c2c1CC1CC3C(N(C)C)C(=O)C(C(N)=O)=C(O)[C@@]3(O)C(=O)C1=C2O (some centres undefined) | 0 | 0 | 0 | 0 | 48.0 | 0 | 0
CON=CC(c1ncc(C(F)(F)F)cc1Cl)S(=O)(=O)c1ccccc1 (centres undefined) | - | - | 0 | - | - | - | -
COc1cccc(NC(=O)NC2(C(F)(F)F)Oc3ccccc3O2)c1 | 0 | 0 | 0 | 0 | 41 | 0 | 0
CC(=O)c1c(C)oc2c1C(=O)c1ccccc1C2=O | 0 | 0 | 0 | 0 | 45.9 | 0 | 56.3
O=[N+]([O-])c1ccc(Cl)c(/C=N/n2c(-c3ccncc3)n[nH]c2=S)c1 | 0 | 0 | - | 0 | 50 | 0 | 0
CC1CCCC(NC(=O)COC(=O)c2ccccc2[N+](=O)[O-])C1C (centres undefined) | 0 | 0 | 0 | 0 | 0 | 0 | -
Clc1cccc(C2Nc3cccc4cccc(c34)N2)c1Cl | 0 | 0 | 0 | 0 | 0 | 0 | -
COc1ccc(C=NNC(=O)CCc2c(C)n[nH]c2C)cc1OC | - | - | 0 | - | - | - | -
COc1ccc(CNC(=O)c2c(C)oc3c2C(=O)c2ccccc2C3=O)cc1 | 0 | 0 | 0 | 0 | 52.7 | 0 | 35.4
COc1ccc(OC)c(C=NNc2nncn2N=Cc2cc(OC)ccc2OC)c1 | - | - | 0 | - | - | - | -
CN(C)C=NC(=S)Nc1ccc(Cl)cc1Cl | - | - | 0 | - | - | - | -
CCOC(=O)C(CC)C(C)=NNC(=O)CCC(=O)Nc1ccc(Cl)cc1Cl (centres undefined) | - | - | 0 | - | - | - | -
O=C(CCl)N1CCN(CC(=O)N2CCCC2)CC1 | 0 | 0 | 0 | 0 | 82 | 0 | 81 | GSTO1 recomb ABPP=0
O=C(NCc1ccccc1)c1c(Cl)nc(Cl)c(Cl)c1Cl | 0 | 0 | 0 | 0 | 41.0 | 0 | 57.7
CC(=NNC(=O)c1ccccc1NC(=O)c1ccc(Cl)cc1)c1ccncc1 | - | - | 0 | - | - | - | -
C#CC(=O)N(c1ccc(OC)c(OC)c1)C(C(=O)NC1CCCC1)c1cccs1 (centres undefined) | 0 | 0 | 0 | 0 | 48.0 | 0 | 51.9
SMILES | HKDC1 inh | CTSL1 counter | UCH37 inh | PAD4 FP inh | GSTO1 inh | TDP2 inh | GSTO1 inh conf | others
O=C(NC1CCCCC1)C(c1ccccc1F)N(Cc1ccco1)C(=O)c1ccccn1 (centres undefined) | 0 | 0 | 0 | 0 | 37.8 | 0 | 0
CNc1ccccc1 | 0 | - | 0 | 0 | - | 0 | -
COCCNC(=O)C(=O)NN=C(C)CC(=O)Nc1cccc(C(F)(F)F)c1 | - | - | 0 | - | - | - | -
O=C(NNc1ccccc1[N+](=O)[O-])Nc1ccc(Cl)c(Cl)c1 | 0 | 0 | 0 | 0 | 0 | 0 | -
CC(C)c1ccc(NS(=O)(=O)c2ccc3c(c2)oc(=O)n3C)cc1 | 0 | 0 | 0 | 0 | 65 | 0 | 65
COC(=O)CCC(=O)OC1(C)C(=O)C2=CN(CC(C)C)C(c3ccc(OC)cc3)=CC2=C(Br)C1=O (centres undefined) | - | 0 | - | 0 | 59 | - | 53
COC(=O)CCC(=O)OC1(C)C(=O)C2=CN(Cc3ccc(OC)cc3)C(c3ccc(OC)cc3)=CC2=C(Br)C1=O (centres undefined) | 0 | 0 | 0 | 0 | 38 | 0 | 39
Cc1ccc(C)c(S(=O)(=O)N2CCN(C(=O)CN3C(=O)NC(C)(C)C3=O)CC2)c1 | 0 | - | 0 | 0 | - | 0 | -
COc1cc(-c2n[nH]c(=S)n2N=Cc2cccn2C)cc(OC)c1OC | - | - | 0 | - | - | - | -
N=C(N)c1ccc(N)cc1 | 0 | 0 | 0 | 0 | 0 | 0 | -
NC(=NO)C(c1ccccc1)c1ccccc1 | - | - | 0 | - | - | - | -
Cc1cc(N=Cc2c(O)ccc3cc(Br)ccc23)no1 | 0 | 0 | 0 | 0 | 46 | 0 | 0
CC1=C(C)/C(=N\OS(=O)(=O)c2ccc(C)cc2)C=CC1=O | 0 | 0 | - | 0 | 44 | 0 | 0
NC(=NOC(=O)Cc1ccccc1)c1ccc([N+](=O)[O-])cc1 | - | - | 0 | - | - | - | -
CC(=O)Nc1ccc(C(C)=NNS(=O)(=O)c2ccccc2)cc1 | - | - | 0 | - | - | - | -
COc1ccc(C2C(C#N)=C(N)Oc3n[nH]c(-c4ccccn4)c32)c(OC)c1OC (centres undefined) | 0 | 0 | 0 | 0 | 43 | 0 | 0
Cc1ccc(Sc2ccc(NC(=O)CCl)cc2)c(C)c1 | 0 | 0 | 0 | 0 | 78 | 0 | 89
Cn1cccc1C=Nn1cnnc1 | - | - | 0 | - | - | - | -
COc1cc(C=NNC(=O)c2ccc(O)cc2)ccc1Oc1ccc([N+](=O)[O-])cn1 | - | - | 0 | - | - | - | -
c1cncc(-c2nnc(-c3cccnc3)nn2)c1 | 0 | 0 | 0 | 0 | 0 | 0 | -
COC(=O)CCC(=O)OC1(C)C(=O)C=C2C=C(C3CC3)N(Cc3ccc(OC)cc3)C=C2C1=O (centres undefined) | 0 | 0 | 0 | 0 | 0 | 0 | -
Cc1ccc(C(=S)NCS(=O)(=O)c2ccc(C)cc2)cc1 | 0 | 0 | 0 | 0 | 0 | 0 | -
CCCc1cc(C(=O)NN=Cc2ccc(C)o2)c2ccccc2n1 | - | - | 0 | - | - | - | -
S=C(NCCc1ccccc1)NC1CCCCCC1 | 0 | 0 | 0 | 0 | 0 | 0 | -
Oc1c(CN2CCN(c3ccccc3)CC2)cc(Br)c2cccnc12 | 0 | 0 | 0 | 0 | 38 | 0 | 0
O=C(CN1CCCC1)N/N=C/c1c(O)ccc2ccccc12 | 0 | 0 | - | 0 | 38 | 0 | 0

Compound activity deposited in PubChem by several laboratories.
